In ChEMBL document CHEMBL3632581, “Dimers of Melampomagnolide B Exhibit Potent Anticancer Activity against Hematological and Solid Tumor Cells” (J Med Chem, 2015):

Tests used:
HL-60(TB) = experiment: Cytotoxicity against human HL-60(TB) cells after 48 hrs by SRB assay; assay type: functional; details: HL-60, 48 h
Summary of the method: (§1)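 NCI-60 five-dose screen at 10−8 to 10−4 M. Cells were plated at 5,000–40,000/well in RPMI 1640 with 5% FBS and 2 mM L-glutamine, then preincubated 24 h, and time-zero plates were TCA-fixed. Compound was added from DMSO stocks and exposed 48 h at 37 °C. Cells were TCA-fixed, SRB-stained, and read at 515 nm. LC50 is the concentration halving the cell population through cell death.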

MOLT-4 = experiment: Cytotoxicity against human MOLT4 cells after 48 hrs by SRB assay; assay type: functional; details: MOLT-4, 48 h; summary of the method: as §1
A549 = experiment: Cytotoxicity against human A549 cells after 48 hrs by SRB assay; assay type: functional; details: A549, 48 h; summary of the method: as §1
HOP-92 = experiment: Cytotoxicity against human HOP92 cells after 48 hrs by SRB assay; assay type: functional; details: HOP-92, 48 h; summary of the method: as §1
NCI-H226 = experiment: Cytotoxicity against human NCI-H226 cells after 48 hrs by SRB assay; assay type: functional; details: NCI-H226, 48 h; summary of the method: as §1
NCI-H23 = experiment: Cytotoxicity against human NCI-H23 cells after 48 hrs by SRB assay; assay type: functional; details: NCI-H23, 48 h; summary of the method: as §1
COLO 205 = experiment: Cytotoxicity against human COLO205 cells after 48 hrs by SRB assay; assay type: functional; details: COLO 205, 48 h; summary of the method: as §1
KM12 = experiment: Cytotoxicity against human KM12 cells after 48 hrs by SRB assay; assay type: functional; details: KM12, 48 h; summary of the method: as §1
SF-268 = experiment: Cytotoxicity against human SF268 cells after 48 hrs by SRB assay; assay type: functional; details: SF-268, 48 h; summary of the method: as §1
SF-295 = experiment: Cytotoxicity against human SF295 cells after 48 hrs by SRB assay; assay type: functional; details: SF-295, 48 h; summary of the method: as §1
U-251 = experiment: Cytotoxicity against human U251 cells after 48 hrs by SRB assay; assay type: functional; details: U-251, 48 h
Summary of the method: (§2)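 NCI-60 screen: cells grown in RPMI 1640 with 5% FBS and 2 mM L-glutamine, plated at 5,000–40,000 cells/well by doubling time, and preincubated 24 h at 37 °C before drug. Drug was diluted from DMSO stock and given at five concentrations, 10−4 to 10−8 M, for 48 h. Cells fixed with cold TCA, SRB stained, OD read at 515 nm against time-zero and vehicle plates. LC50 taken as the concentration that halves cell population through cell death.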

LOX IMVI = experiment: Cytotoxicity against human LOXIMVI cells after 48 hrs by SRB assay; assay type: functional; summary of the method: as §1
M14 = experiment: Cytotoxicity against human M14 cells after 48 hrs by SRB assay; assay type: functional; details: M14, 48 h; summary of the method: as §1
MDA-MB-435 = experiment: Cytotoxicity against human MDA-MB-435 cells after 48 hrs by SRB assay; assay type: functional; details: MDA-MB-435, 48 h; summary of the method: as §1
SK-MEL-28 = experiment: Cytotoxicity against human SK-MEL-28 cells after 48 hrs by SRB assay; assay type: functional; details: SK-MEL-28, 48 h; summary of the method: as §1
SK-MEL-5 = experiment: Cytotoxicity against human SK-MEL-5 cells after 48 hrs by SRB assay; assay type: functional; details: SK-MEL-5, 48 h; summary of the method: as §1
UACC-257 = experiment: Cytotoxicity against human UACC257 cells after 48 hrs by SRB assay; assay type: functional; details: UACC-257, 48 h; summary of the method: as §2
OVCAR-3 = experiment: Cytotoxicity against human OVCAR3 cells after 48 hrs by SRB assay; assay type: functional; details: OVCAR-3, 48 h; summary of the method: as §1
OVCAR-4 = experiment: Cytotoxicity against human OVCAR4 cells after 48 hrs by SRB assay; assay type: functional; details: OVCAR-4, 48 h; summary of the method: as §1
SK-OV-3 = experiment: Cytotoxicity against human SKOV3 cells after 48 hrs by SRB assay; assay type: functional; details: SK-OV-3, 48 h; summary of the method: as §1
786-0 = experiment: Cytotoxicity against human 786-0 cells after 48 hrs by SRB assay; assay type: functional; details: 786-0, 48 h; summary of the method: as §1
ACHN = experiment: Cytotoxicity against human ACHN cells after 48 hrs by SRB assay; assay type: functional; summary of the method: as §1
RXF 393 = experiment: Cytotoxicity against human RXF393 cells after 48 hrs by SRB assay; assay type: functional; details: RXF 393, 48 h; summary of the method: as §1
SN12C = experiment: Cytotoxicity against human SN12C cells after 48 hrs by SRB assay; assay type: functional; summary of the method: as §1
UO-31 = experiment: Cytotoxicity against human UO31 cells after 48 hrs by SRB assay; assay type: functional; details: UO-31, 48 h; summary of the method: as §2
DU-145 = experiment: Cytotoxicity against human DU145 cells after 48 hrs by SRB assay; assay type: functional; details: DU-145, 48 h; summary of the method: as §1
MDA-MB-231 = experiment: Cytotoxicity against human MDA-MB-231 cells after 48 hrs by SRB assay; assay type: functional; details: MDA-MB-231, 48 h; summary of the method: as §1
[1] = Cytotoxicity against human Hs 578T cells after 48 hrs by SRB assay; assay type: functional; summary of the method: as §1
BT-549 = experiment: Cytotoxicity against human BT549 cells after 48 hrs by SRB assay; assay type: functional; details: BT-549, 48 h; summary of the method: as §1
MDA-MB-468 = experiment: Cytotoxicity against human MDA-MB-468 cells after 48 hrs by SRB assay; assay type: functional; details: MDA-MB-468, 48 h; summary of the method: as §1
[2] = Antileukemic activity against human M9-ENL1 cells after 24 hrs by annexin V/7-AAD staining-based flow cytometric analysis; assay type: functional, cell-based
Summary of the method: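 M9-ENL1 cells in alpha-MEM with 5% human plasma, 20% FBS, SCF, IL-3, IL-7 and FLT3. Drug came from a DMSO stock diluted in PBS (≤0.5% DMSO final), for 24 h over 0.5-10 μM. Cells negative for both annexin V and 7-AAD were taken as non-apoptotic and normalized to vehicle. EC50 read from dose-response curves, triplicate.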

[3] = Cytotoxicity against hematopoietic progenitor cells isolated from human umbilical cord blood by annexin V staining-based flow cytometric analysis; assay type: cell-based
Summary of the method: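 Cord-blood mononuclear cells from Ficoll-Paque were plated in serum-free medium, with drug from a DMSO stock (≤0.5% DMSO final). Cells were stained for CD34, CD45 and annexin V. The non-apoptotic fraction (annexin V-negative within the CD34+CD45dim compartment) was normalized to vehicle, and EC50 was fitted where possible. Triplicate.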

[4] = Potency index, ratio of parthenolide EC50 to compound EC50 for human M9-ENL1 cells; assay type: functional
[5] = read-out: LC50 (the source's name)

Compound: C=C1C(=O)O[C@H]2[C@H]1CC/C(COC(=O)NCCCCNC(=O)OC/C1=C/CC[C@@]3(C)O[C@H]3[C@H]3OC(=O)C(=C)[C@@H]3CC1)=C\CC[C@@]1(C)O[C@@H]21
- GI50 (HL-60(TB)): 250 nM
- CC50 (HL-60(TB); [5]): > 100 µM
- GI50 (MOLT-4): 1470 nM
- CC50 (MOLT-4; [5]): > 100 µM
- GI50 (A549): 8.02 µM
- CC50 (A549; [5]): 58.7 µM
- GI50 (HOP-92): 280 nM
- CC50 (HOP-92; [5]): 46.1 µM
- GI50 (NCI-H226): 11.4 µM
- CC50 (NCI-H226; [5]): 81.6 µM
- GI50 (NCI-H23): 2180 nM
- CC50 (NCI-H23; [5]): 30.4 µM
- GI50 (COLO 205): 460 nM
- CC50 (COLO 205; [5]): 5.79 µM
- GI50 (KM12): 3.18 µM
- CC50 (KM12; [5]): 43.3 µM
- GI50 (SF-268): 3.18 µM
- CC50 (SF-268; [5]): 51 µM
- GI50 (SF-295): 13 µM
- CC50 (SF-295; [5]): 57.7 µM
- GI50 (U-251): 2940 nM
- CC50 (U-251; [5]): 33.3 µM
- GI50 (LOX IMVI): 510 nM
- CC50 (LOX IMVI; [5]): 5.15 µM
- GI50 (M14): 1970 nM
- CC50 (M14; [5]): 16.3 µM
- GI50 (MDA-MB-435): 1240 nM
- CC50 (MDA-MB-435; [5]): 9.42 µM
- GI50 (SK-MEL-28): 520 nM
- CC50 (SK-MEL-28; [5]): 8.08 µM
- GI50 (SK-MEL-5): 3.33 µM
- CC50 (SK-MEL-5; [5]): 41.4 µM
- GI50 (UACC-257): 1680 nM
- CC50 (UACC-257; [5]): 22.9 µM
- GI50 (OVCAR-3): 690 nM
- CC50 (OVCAR-3; [5]): 4.76 µM
- GI50 (OVCAR-4): 1770 nM
- CC50 (OVCAR-4; [5]): 30.5 µM
- GI50 (SK-OV-3): 12.7 µM
- CC50 (SK-OV-3; [5]): 50.4 µM
- GI50 (786-0): 1990 nM
- CC50 (786-0; [5]): 9.11 µM
- GI50 (ACHN): 3.44 µM
- CC50 (ACHN; [5]): 39.8 µM
- GI50 (RXF 393): 1440 nM
- CC50 (RXF 393; [5]): 7.84 µM
- GI50 (SN12C): 2750 nM
- CC50 (SN12C; [5]): 39.5 µM
- GI50 (UO-31): 7.61 µM
- CC50 (UO-31; [5]): 47.7 µM
- GI50 (DU-145): 3.21 µM
- LC50 (concentration killing half the cells) (DU-145): 33.8 µM
- GI50 (MDA-MB-231): 1530 nM
- LC50 (MDA-MB-231): 6.83 µM
- GI50 [1]: 2540 nM
- CC50 [1, 5]: > 100 µM
- GI50 (BT-549): 1600 nM
- LC50 (BT-549): 8.23 µM
- GI50 (MDA-MB-468): 420 nM
- LC50 (MDA-MB-468): 7.76 µM
- EC50 [2]: 1500 nM
- EC50 [3]: > 10 µM
- Ratio EC50 [4]: 2
